Results from different studies.
Organism: Staphylococcus aureus
Observed: microbial growth

Structure (SMILES)	assay	test system	setting	MIC
CCCCCCC#Cc1cncc(-c2nnc(SCc3cc([N+](=O)[O-])cc([N+](=O)[O-])c3)n2C2CCNCC2)c1	broth dilution	ATCC29213	–	8 µg/mL
[H]/N=C(\N/C(=N/[H])NCCCCCCNC(=N)NC(=N)Nc1ccc(Cl)cc1)Nc1ccc(Cl)cc1	–	ATCC33591 MRSA	drug-resistant strain	1 µM
Cc1ccc2[nH]nc(-c3nnc(Nc4ccc(C)c(C)c4)s3)c2c1	–	ATCC29213	–	94.2 µg/mL
COc1ccc(N2N=C(C(C)=O)SC2=C(C#N)C(=O)c2ccc(Nc3cnccn3)cc2)cc1	broth dilution	ATCC25923	–	6.25 µg/mL
c1ccc(CSc2nc3ccccc3cc2CNCc2ccc(CN3CCCC3)cc2)cc1	broth dilution	–	–	64 µg/mL
CCCCCCCCN=c1ccn(CCCCCCCCCCn2ccc(=NCCCCCCCC)cc2)cc1	–	ATCC33591 MRSA	drug-resistant strain	1 µM
CCCCCCC#Cc1cncc(-c2nnc(SCc3ccc([N+](=O)[O-])o3)n2CCCN)c1	broth dilution	MRSA	–	> 64 µg/mL
C[C@H]1COc2c(N3CCN(C)CC3)c(F)cc3c(=O)c(C(=O)O)cn1c23	broth dilution	ATCCBAA44	18 h	50 µM
CC[C@H]1OC(=O)[C@H](C)[C@@H](O[C@H]2C[C@@](C)(OC)[C@@H](O)[C@H](C)O2)[C@H](C)[C@@H](O[C@@H]2O[C@H](C)C[C@H](N(C)C)[C@H]2O)[C@](C)(O)C[C@@H](C)CN(C)[C@H](C)[C@@H](O)[C@]1(C)O	–	ATCC29213	–	< 98 µg/mL
O=C1/C(=C/c2ccc3ccccc3c2O)NC(=S)N1c1ccccc1	broth dilution	ATCC6538	–	22 µg/mL
CC1(C)S[C@@H]2[C@H](NC(=O)[C@H](N)c3ccc(O)cc3)C(=O)N2[C@H]1C(=O)O	broth dilution	ATCCBAA44 BAA44	–	64 µg/mL
O=C(N[C@H](CO)[C@H](O)c1ccc([N+](=O)[O-])cc1)C(Cl)Cl	broth dilution	–	–	64 µg/mL
C=C[C@]1(C)C[C@@H](OC(=O)CS[C@@H]2C[C@H]3CC[C@@H](C2)N3C)[C@]2(C)[C@H](C)CC[C@]3(CCC(=O)[C@H]32)[C@@H](C)[C@@H]1O	agar dilution	ATCC43300	–	0.0625 µg/mL
Cc1onc(-c2ccccc2)c1C(=O)N[C@@H]1C(=O)N2[C@@H]1SC(C)(C)[C@@H]2C(=O)O	–	ATCC29213 MSSA	drug-resistant strain	0.25 µg/mL
c1ccc(CSc2nc3ccccc3cc2CNCc2ccc(N3CCCCC3)cc2)cc1	broth dilution	–	–	> 128 µg/mL
CC(=O)C1=NN(c2ccccc2)C(=C(C#N)C(=O)c2ccc(Nc3cnccn3)cc2)S1	broth dilution	ATCC25923	–	50 µg/mL
CCCCCCC#Cc1cncc(-c2nnc(SCc3ccc([N+](=O)[O-])cc3)n2CCCN)c1	broth dilution	MRSA	–	8 µg/mL
COc1c(N2C[C@@H]3CCCN[C@@H]3C2)c(F)cc2c(=O)c(C(=O)O)cn(C3CC3)c12	broth dilution	ATCC33591 MRSA	–	0.125 µg/mL
COc1ccc(-n2nc(C(=O)c3ccc(Nc4cnccn4)cc3)sc2=N)cc1	broth dilution	ATCC25923	–	6.25 µg/mL
CC1(C)S[C@@H]2[C@H](NC(=O)[C@H](N)c3ccccc3)C(=O)N2[C@H]1C(=O)O	broth dilution	MRSA	–	345 µM

Structure (SMILES)	assay	test system	setting	MIC
CCC[C@@H]1C[C@@H](C(=O)N[C@@H]([C@H]2O[C@H](SC)[C@H](O)[C@@H](O)[C@H]2O)[C@@H](C)O)N(C)C1	broth dilution	USA300	–	2 µg/mL
CC1(C)S[C@@H]2[C@H](NC(=O)[C@H](N)c3ccccc3)C(=O)N2[C@H]1C(=O)O	agar dilution	ATCC43300	–	> 128 µg/mL
CN1CCN(CCNCc2cc3ccccc3nc2SCc2ccccc2)CC1	broth dilution	–	–	64 µg/mL
CCCCCCC#Cc1cncc(-c2nnc(SCc3cc([N+](=O)[O-])cc([N+](=O)[O-])c3)n2CCOC2OC(CN)C(O)C2O)c1 (stereo not drawn)	broth dilution	MRSA	–	> 64 µg/mL
CN[C@H](CC(C)C)C(=O)N[C@H]1C(=O)N[C@@H](CC(N)=O)C(=O)N[C@H]2C(=O)N[C@H]3C(=O)N[C@H](C(=O)N[C@H](C(=O)O)c4cc(O)cc(O)c4-c4cc3ccc4O)[C@H](O)c3ccc(c(Cl)c3)Oc3cc2cc(c3O[C@@H]2O[C@H](CO)[C@@H](O)[C@H](O)[C@H]2O[C@H]2C[C@](C)(N)[C@H](O)[C@H](C)O2)Oc2ccc(cc2Cl)[C@H]1O	broth dilution	ATCC29213	–	1 µg/mL
N=c1sc(C(=O)c2ccc(Nc3cnccn3)cc2)nn1-c1ccc([N+](=O)[O-])cc1	broth dilution	ATCC25923	–	3.12 µg/mL
O=C(O)c1cn(C2CC2)c2cc(N3CCNCC3)c(F)cc2c1=O	broth dilution	ATCC25923	16 h	6.25 µM
COc1c(N2C[C@@H]3CCCN[C@@H]3C2)c(F)cc2c(=O)c(C(=O)O)cn(C3CC3)c12	agar dilution	ATCC25923	–	0.0625 µg/mL
Cc1ccc2[nH]nc(-c3nnc(Nc4ccc(F)cc4Cl)s3)c2c1	–	ATCC29213	–	29.7 µg/mL
CCCCCCCCCCCC[N+](C)(C)Cc1ccccc1	–	MRSA USA300	drug-resistant strain	8 µM
CC[C@H]1OC(=O)[C@H](C)[C@@H](O[C@H]2C[C@@](C)(OC)[C@@H](O)[C@H](C)O2)[C@H](C)[C@@H](O[C@@H]2O[C@H](C)C[C@H](N(C)C)[C@H]2O)[C@](C)(O)C[C@@H](C)CN(C)[C@H](C)[C@@H](O)[C@]1(C)O	broth dilution	USA300	–	> 64 µg/mL
c1ccc(CSc2nc3ccc(-c4ccccc4)cc3cc2CNCc2ccc(CN3CCCC3)cc2)cc1	broth dilution	–	–	> 128 µg/mL
CC(=O)NC[C@H]1CN(c2ccc(N3CCOCC3)c(F)c2)C(=O)O1	–	MRSA	–	1 µg/mL
CCCCCCC#Cc1cncc(-c2nnc(SCc3ccc(Cl)cc3)n2CCCN)c1	broth dilution	ATCC29213	–	8 µg/mL
CN[C@H](CC(C)C)C(=O)N[C@H]1C(=O)N[C@@H](CC(N)=O)C(=O)N[C@H]2C(=O)N[C@H]3C(=O)N[C@H](C(=O)N[C@H](C(=O)O)c4cc(O)cc(O)c4-c4cc3ccc4O)[C@H](O)c3ccc(c(Cl)c3)Oc3cc2cc(c3O[C@@H]2O[C@H](CO)[C@@H](O)[C@H](O)[C@H]2O[C@H]2C[C@](C)(N)[C@H](O)[C@H](C)O2)Oc2ccc(cc2Cl)[C@H]1O	broth dilution	USA300	–	1 µg/mL
CN[C@H](CC(C)C)C(=O)N[C@H]1C(=O)N[C@@H](CC(N)=O)C(=O)N[C@H]2C(=O)N[C@H]3C(=O)N[C@H](C(=O)N[C@H](C(=O)O)c4cc(O)cc(O)c4-c4cc3ccc4O)[C@H](O)c3ccc(c(Cl)c3)Oc3cc2cc(c3O[C@@H]2O[C@H](CO)[C@@H](O)[C@H](O)[C@H]2O[C@H]2C[C@](C)(N)[C@H](O)[C@H](C)O2)Oc2ccc(cc2Cl)[C@H]1O	–	MRSA	–	0.5 µg/mL
Cc1cc(O)cc(Nc2nnc(-c3n[nH]c4ccc(C)cc34)s2)c1	–	ATCC29213	–	87.6 µg/mL
CC[C@H]1OC(=O)[C@H](C)[C@@H](O[C@H]2C[C@@](C)(OC)[C@@H](O)[C@H](C)O2)[C@H](C)[C@@H](O[C@@H]2O[C@H](C)C[C@H](N(C)C)[C@H]2O)[C@](C)(O)C[C@@H](C)/C(=N\OCOCCOC)[C@H](C)[C@@H](O)[C@]1(C)O	agar dilution	ATCC25923	–	2 µg/mL
Cc1ccc2[nH]nc(-c3nnc(Nc4cc(Cl)cc(Br)c4)s3)c2c1	–	ATCC29213	–	204 µg/mL
